Laboratory results taken from ChEMBL document CHEMBL2384924, “Antagonists for the orphan G-protein-coupled receptor GPR55 based on a coumarin scaffold” (J Med Chem, 2013).
Calls of active or inactive are those of the source. Unless noted, the rule behind the calls is not given here.

Columns and labels:
[1] = molecular target: T1, G-protein coupled receptor 55 (Homo sapiens, UniProt Q9Y2T6); assay: Agonist activity at human GPR55 transfected in CHO cells at 10 uM after 90 mins by beta-arrestin translocation assay; format: cell-based
T1 sequence (Q9Y2T6 whole entry, the tested form may be a part): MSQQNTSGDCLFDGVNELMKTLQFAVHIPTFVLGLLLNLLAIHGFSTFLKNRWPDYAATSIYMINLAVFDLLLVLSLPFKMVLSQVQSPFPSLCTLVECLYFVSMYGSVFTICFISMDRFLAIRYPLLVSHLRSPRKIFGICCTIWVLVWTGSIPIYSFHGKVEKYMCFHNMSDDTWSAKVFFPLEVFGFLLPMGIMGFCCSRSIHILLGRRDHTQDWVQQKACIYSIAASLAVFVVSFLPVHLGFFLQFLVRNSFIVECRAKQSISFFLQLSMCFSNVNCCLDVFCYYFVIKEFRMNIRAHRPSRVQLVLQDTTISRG
Procedure, shortened: (§1)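 CHO cells stably expressing human GPR55 (β-galactosidase fragment complementation) were seeded at 20,000 cells/well in Opti-MEM with 2% FCS for 24 h at 37°C. Compound was diluted in PBS with 10% DMSO and 0.1% BSA, screened at 10 µM and incubated 90 min at 37°C. Galacton-Star/Emerald-II/lysis buffer (1:5:19) was added for 60 min at RT, then luminescence was read. Response is relative to 1 µM LPI (100%).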

Cannabinoid receptor 2 [2] = molecular target: T2, Cannabinoid receptor 2 (Homo sapiens, UniProt P34972); assay: Antagonist activity at human CB2 receptor expressed in CHOK1 cells assessed as inhibition of forskolin-stimulated cAMP level at 10 uM; format: functional, cell-based; conditions: CHO-K1
T2 sequence (P34972 whole entry): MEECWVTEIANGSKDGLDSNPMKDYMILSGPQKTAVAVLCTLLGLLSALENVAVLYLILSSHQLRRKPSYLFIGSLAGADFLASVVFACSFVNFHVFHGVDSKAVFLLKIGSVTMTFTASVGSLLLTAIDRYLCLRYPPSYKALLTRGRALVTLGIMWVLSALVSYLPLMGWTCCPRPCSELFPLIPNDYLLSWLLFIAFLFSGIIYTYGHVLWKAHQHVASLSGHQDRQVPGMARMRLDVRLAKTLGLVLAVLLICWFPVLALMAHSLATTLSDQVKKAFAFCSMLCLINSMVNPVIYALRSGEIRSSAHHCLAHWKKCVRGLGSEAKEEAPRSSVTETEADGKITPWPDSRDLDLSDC

[3] = molecular target: T3, N-arachidonyl glycine receptor (Homo sapiens) (UniProt Q14330); assay: Antagonist activity at human GPR18 transfected in CHO cells assessed as delta9-THC-induced beta-arrestin recruitment at 10 uM incubated 60 mins prior to delta9-THC addition by beta-arrestin translocation assay; format: cell-based; parameters: scale not given: the % may be the effect or the level left
T3 sequence (whole entry): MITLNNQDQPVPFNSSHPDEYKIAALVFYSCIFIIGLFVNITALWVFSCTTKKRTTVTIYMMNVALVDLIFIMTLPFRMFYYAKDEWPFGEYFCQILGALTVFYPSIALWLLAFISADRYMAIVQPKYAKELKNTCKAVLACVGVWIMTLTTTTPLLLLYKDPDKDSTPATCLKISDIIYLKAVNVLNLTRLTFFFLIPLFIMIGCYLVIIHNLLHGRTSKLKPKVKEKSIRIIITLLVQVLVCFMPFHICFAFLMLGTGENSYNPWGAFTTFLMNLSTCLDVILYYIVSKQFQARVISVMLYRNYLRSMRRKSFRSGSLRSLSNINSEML
Procedure, shortened: (§2)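 CHO cells stably expressing human GPR18 were seeded at 20,000 cells/well for 24 h at 37°C. Compound in PBS/10% DMSO/0.1% BSA was added 60 min before the GPR18 agonist 3 at 10 µM. The supplier's detection reagent was used, and luminescence was read after 60 min at RT. Screening was at 10 µM (% inhibition); IC50 from concentration-inhibition curves. Three independent experiments in duplicate.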

[4] = molecular target: T1, G-protein coupled receptor 55; assay: Antagonist activity at human GPR55 transfected in CHO cells assessed as inhibition of LPI-induced beta-arrestin recruitment incubated 60 mins prior to LPI addition by beta-arrestin translocation assay; format: cell-based
Procedure, shortened: (§3)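 CHO cells stably expressing human GPR55 were seeded at 20,000 cells/well for 24 h at 37°C. Compound in PBS/10% DMSO/0.1% BSA was added 60 min before 1 µM LPI. Galacton-Star/Emerald-II/lysis buffer (pH 8) was applied for 60 min at RT, with luminescence read-out. Screening was at 10 µM (% inhibition). IC50 was measured where inhibition exceeded 60%. Three independent experiments in duplicate.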

Cannabinoid receptor 1 [5] = molecular target: T4, Cannabinoid receptor 1 (Homo sapiens, UniProt P21554); assay: Displacement of [3H]-CP55,940 from human CB1 receptor transfected in CHOK1 cells; format: cell-based, CHO-K1
T4 sequence (P21554 whole entry): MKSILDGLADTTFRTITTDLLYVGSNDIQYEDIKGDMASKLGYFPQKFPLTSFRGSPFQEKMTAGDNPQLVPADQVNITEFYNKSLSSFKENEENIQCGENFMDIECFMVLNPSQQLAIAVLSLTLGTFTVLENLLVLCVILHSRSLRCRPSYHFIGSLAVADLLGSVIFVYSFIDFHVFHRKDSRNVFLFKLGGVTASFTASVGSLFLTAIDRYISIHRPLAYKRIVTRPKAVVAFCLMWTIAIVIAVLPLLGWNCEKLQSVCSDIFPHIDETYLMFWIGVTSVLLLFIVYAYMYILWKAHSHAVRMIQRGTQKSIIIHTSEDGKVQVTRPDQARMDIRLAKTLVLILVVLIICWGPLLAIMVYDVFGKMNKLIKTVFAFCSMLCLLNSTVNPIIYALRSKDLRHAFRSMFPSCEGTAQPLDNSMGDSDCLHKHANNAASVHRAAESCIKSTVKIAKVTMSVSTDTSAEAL

Cannabinoid receptor 2 [6] = molecular target: T2, Cannabinoid receptor 2; assay: Displacement of [3H]-CP55,940 from human CB2 receptor transfected in CHOK1 cells; format: cell-based, CHO-K1
Procedure, shortened: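 CHO cells stably expressing human CB2 supplied the membranes, 1 µg protein per vial. Compounds were screened at 10 µM, and full competition curves were run where inhibition was about 50% or more. Three independent experiments in duplicate.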

Cannabinoid receptor 1 [7] = molecular target: T4, Cannabinoid receptor 1; assay: Antagonist activity at human CB1 receptor expressed in CHOK1 cells assessed as inhibition of forskolin-stimulated cAMP level at 10 uM; format: functional, cell-based; conditions: CHO-K1
[8] = molecular target: T5, N-arachidonyl glycine receptor (Homo sapiens, UniProt Q14330); assay: Antagonist activity at human GPR18 transfected in CHO cells assessed as delta9-THC-induced beta-arrestin recruitment incubated 60 mins prior to delta9-THC addition by beta-arrestin translocation assay; format: cell-based; procedure, shortened: as §2
T5 sequence (Q14330 whole entry): T3 sequence (whole entry)

[9] = molecular target: T1, G-protein coupled receptor 55; assay: Antagonist activity at human GPR55 transfected in CHO cells assessed as inhibition of LPI-induced beta-arrestin recruitment incubated 60 mins prior to LPI addition by Gaddum method; format: cell-based
Procedure, shortened: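 In the human GPR55 CHO β-arrestin luminescence assay, full LPI concentration-response curves were run without and with 3-4 antagonist concentrations. Antagonist was preincubated 1 h, then incubated with agonist […]. KB was estimated by the Gaddum method. Three independent experiments in duplicate.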

Cannabinoid receptor 2 [10] = molecular target: T2, Cannabinoid receptor 2; assay: Agonist activity at human CB2 receptor expressed in CHOK1 cells assessed as […] of forskolin-stimulated cAMP level at 10 uM; format: functional, cell-based; conditions: CHO-K1
Cannabinoid receptor 1 [11] = molecular target: T4, Cannabinoid receptor 1; assay: Agonist activity at human CB1 receptor expressed in CHOK1 cells assessed as […] of forskolin-stimulated cAMP level at 10 uM; format: functional, cell-based; conditions: CHO-K1
[12] = molecular target: T1, G-protein coupled receptor 55; assay: Antagonist activity at human GPR55 expressed in HEK293 cells assessed as inhibition of LPI-induced beta-arrestin recruitment incubated 60 mins prior to LPI addition by beta-arrestin translocation assay; format: cell-based; parameters: scale not given: the % may be the effect or the level left
Cannabinoid receptor 2 [13] = molecular target: T2, Cannabinoid receptor 2; assay: Displacement of [3H]-CP55,940 from human CB2 receptor transfected in CHOK1 cells at 10 uM; format: cell-based; conditions: CHO-K1
Procedure, shortened: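 Competition binding used membranes from CHO cells stably expressing human CB2 (1 µg protein per vial) and [3H]CP55,940 at 0.1 nM final. Compound stocks were in DMSO (2.5% final). Compound was tested at 10 µM as % inhibition of radioligand binding. Three independent experiments in duplicate.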

[14] = molecular target: T1, G-protein coupled receptor 55; assay: Antagonist activity at human GPR55 transfected in CHO cells assessed as inhibition of LPI-induced beta-arrestin recruitment at 10 uM incubated 60 mins prior to LPI addition by beta-arrestin translocation assay; format: cell-based; parameters: scale not given: the % may be the effect or the level left; procedure, shortened: as §3
Cannabinoid receptor 1 [15] = molecular target: T4, Cannabinoid receptor 1; assay: Displacement of [3H]-CP55,940 from human CB1 receptor transfected in CHOK1 cells at 10 uM; format: cell-based; conditions: CHO-K1
Procedure, shortened: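 Human CB1 from membrane preparations of stably transfected CHO cells, 25 µg protein per vial. Competition with [3H]CP55,940 at 0.1 nM final, with test compound at 10 µM, read as % inhibition of radioligand binding. Final DMSO 2.5%. Three independent experiments in duplicate.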

[16] = molecular target: T1, G-protein coupled receptor 55; assay: Agonist activity at human GPR55 transfected in CHO cells after 90 mins by beta-arrestin translocation assay relative to LPI; format: cell-based; procedure, shortened: as §1

SMILES | Activity [1] | Activity [3] [%] | IC50 [4] [µM] | IC50 [8] [µM] | Activity (Cannabinoid receptor 2 [10]) | also measured
CCCCCc1cc(OC)c2cc(Cc3ccc(Br)cc3)c(=O)oc2c1 | inactive | 30 | 3.76 | > 10 |  | inhibition (Cannabinoid receptor 2 [2]): Active; Ki (Cannabinoid receptor 1 [5]): 10.2 µM; Ki (Cannabinoid receptor 2 [6]): 0.578 µM; inhibition (Cannabinoid receptor 1 [7]): Active
CCCCCc1cc(OC)c2cc(Cc3cccc(OC)c3)c(=O)oc2c1 | inactive | 33 | 3.23 | > 10 | Active | Kb [9]: 16.5 µM; Kb ([4]; read-out: pA2 (converted)): 7.94 pM; Activity (Cannabinoid receptor 1 [11]): Active
C=C(C)[C@@H]1CCC(C)=C[C@H]1c1c(O)cc(CCC)cc1O |  |  |  |  |  | Activity [12]: 56%
CCCCCCCC(C)(C)c1cc(OC)c2cc(Cc3ccccc3OC)c(=O)oc2c1 | inactive | 33 | > 10 | > 10 |  | Activity (Cannabinoid receptor 2 [13]): 47%; Activity [14]: 31%; Activity (Cannabinoid receptor 1 [15]): 51%
CCCCCCCC(C)(C)c1cc(O)c2cc(Cc3ccccc3O)c(=O)oc2c1 | inactive |  | 0.113 | 12.5 | Active | Kb [9]: 0.561 µM; inhibition [4]: Dose-dependent effect
CCCCC1(c2cc(O)c3cc(Cc4ccccc4O)c(=O)oc3c2)CCCC1 | inactive | 57 | 0.854 |  | Active | 
CCCCC1(c2cc(O)c3cc(Cc4ccccc4O)c(=O)oc3c2)CCCCC1 | inactive | 59 | 0.961 | ≥ 10 | Active | 
CCCCCCC(C)(C)c1cc(O)c2cc(Cc3ccccc3)c(=O)oc2c1 | inactive |  | 0.358 | 8.1 | Active | Activity (Cannabinoid receptor 1 [11]): Active
CCCCC1(c2cc(OC)c3cc(Cc4ccccc4OC)c(=O)oc3c2)CCCCC1 | inactive | 33 | > 10 | > 10 |  | Activity (Cannabinoid receptor 2 [13]): 45%; Activity [14]: 44%; Activity (Cannabinoid receptor 1 [15]): 42%; Ki (Cannabinoid receptor 1 [5]): ≥ 10 µM; Ki (Cannabinoid receptor 2 [6]): ≥ 10 µM
CCCc1cc(O)c2c(c1)OC(C)(C)[C@@H]1CCC(C)=C[C@@H]21 |  |  |  |  |  | Activity [12]: 50%
Cc1ccc(C(C)C)c2cc(Cc3ccccc3)c(=O)oc12 | inactive | 12 | 5.33 | > 10 |  | Activity (Cannabinoid receptor 2 [13]): 24%; Activity (Cannabinoid receptor 1 [15]): 24%; Ki (Cannabinoid receptor 1 [5]): > 10 µM; Ki (Cannabinoid receptor 2 [6]): > 10 µM
Cc1cc2c(C(C)C)ccc(C)c2oc1=O | inactive | 11 | 3.45 | > 10 |  | Activity (Cannabinoid receptor 2 [13]): 0%; Activity (Cannabinoid receptor 1 [15]): 26%; Ki (Cannabinoid receptor 1 [5]): > 10 µM; Ki (Cannabinoid receptor 2 [6]): > 10 µM
CCCCCCC(C)(C)c1cc(O)c2cc(Cc3ccccc3O)c(=O)oc2c1 | inactive |  | 0.261 | 15.9 | Active | 
CCCCCc1cc(OC)c2cc(Cc3ccc(Cl)cc3)c(=O)oc2c1 | inactive | 50 | 3.29 | 10 | Active | Ki (Cannabinoid receptor 1 [5]): 0.613 µM; Ki (Cannabinoid receptor 2 [6]): 0.578 µM; inhibition (Cannabinoid receptor 1 [7]): Active
CCCCCc1cc(OC)c2cc(Cc3ccccc3C)c(=O)oc2c1 | inactive | 34 | 5.08 | > 10 | Active | inhibition (Cannabinoid receptor 1 [7]): Active
CCCCC/C=C\C/C=C\C/C=C\C/C=C\CCCC(=O)O[C@H](CO)COP(=O)(O)O[C@@H]1[C@H](O)[C@H](O)[C@@H](O)[C@H](O)[C@H]1O |  |  |  |  |  | EC50 [16]: 1 µM
CCCCCc1cc(OC)c2cc(Cc3ccccc3OC)c(=O)oc2c1 | inactive | 20 | 6.35 | > 10 | Active | Activity (Cannabinoid receptor 1 [11]): Active
Cc1ccc(C(C)C)c2cc(Cc3ccccc3O)c(=O)oc12 | inactive | 32 | 1.77 | > 10 |  | Activity (Cannabinoid receptor 2 [13]): 24%; Activity (Cannabinoid receptor 1 [15]): 31%
CCCCCc1cc(O)c2cc(Cc3cccc(O)c3)c(=O)oc2c1 | inactive | 27 | 10.6 | > 10 |  | inhibition (Cannabinoid receptor 2 [2]): Active; inhibition (Cannabinoid receptor 1 [7]): Active
